Assay results as given in ChEMBL document CHEMBL1139087, “Structure-activity relationships of 3-aminoquinazolinediones, a new class of bacterial type-2 topoisomerase (DNA gyrase and topo IV) inhibitors” (Bioorg Med Chem Lett, 2007).
Converted amounts (≈) assume the structure as drawn.

What was measured:
[1] = test system: Escherichia coli; test: Antibacterial activity against Escherichia coli MC4100 EC2026; format: functional
Method in brief: (§1)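 MIC (μg/mL) by standard broth microtitration dilution following NCCLS M7-A5 for aerobically growing bacteria. Panel: Gram-negative E. coli MC4100 (wild-type) and E. coli Tol C (membrane efflux-pump deficient); Gram-positive Enterococcus faecalis, Staphylococcus aureus and Streptococcus pyogenes.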

[2] = test system: Escherichia coli; test: Antibacterial activity against membrane efflux-pump deficient Escherichia coli Tol C EC2549; format: functional; method in brief: as §1
[3] = test system: Enterococcus faecalis; test: Antibacterial activity against Enterococcus faecalis MGH-2 EF1-1; format: functional; method in brief: as §1
[4] = test system: Staphylococcus aureus; test: Antibacterial activity against Staphylococcus aureus UC-76 SA-1; format: functional; method in brief: as §1
[5] = test system: Streptococcus pyogenes; test: Antibacterial activity against Streptococcus pyogenes C-203 SP1-1; format: functional; method in brief: as §1
[6] = Inhibition of Escherichia coli H560 DNA gyrase assessed as DNA cleavage

SMILES: N[C@H]1CCN(c2cc3c(cc2F)c(=O)n(N)c(=O)n3CC2CC2)C1
- MIC [1]: > 64 µg/mL
- MIC [2]: 8 µg/mL (≈ 24 µM)
- MIC [3]: > 64 µg/mL
- MIC [4]: > 64 µg/mL
- MIC [5]: > 64 µg/mL
- IC50 [6]: 20 µM

SMILES: NCC1CCN(c2c(F)cc3c(=O)n(N)c(=O)n(C4CC4)c3c2Cl)C1 (stereo not given)
- MIC [1]: 4 µg/mL (≈ 10.9 µM)
- MIC [2]: 0.25 µg/mL (≈ 0.68 µM)
- MIC [3]: 0.25 µg/mL (≈ 0.68 µM)
- MIC [4]: 0.5 µg/mL (≈ 1.36 µM)
- MIC [5]: 0.13 µg/mL (≈ 0.353 µM)
- IC50 [6]: 0.3 µM

SMILES: CCOc1c(N2CCC(N)C2)c(F)cc2c(=O)n(N)c(=O)n(C3CC3)c12 (stereo not given)
- MIC [1]: 32 µg/mL (≈ 88.1 µM)
- MIC [2]: 4 µg/mL (≈ 11 µM)
- MIC [3]: > 64 µg/mL
- MIC [4]: > 64 µg/mL
- MIC [5]: 64 µg/mL (≈ 176 µM)
- IC50 [6]: 11 µM

SMILES: N[C@H]1CCN(c2cc3c(cc2F)c(=O)n(N)c(=O)n3C2CC2)C1
- MIC [1]: 8 µg/mL (≈ 25.1 µM)
- MIC [2]: 1 µg/mL (≈ 3.13 µM)
- MIC [3]: 32 µg/mL (≈ 100 µM)
- MIC [4]: 64 µg/mL (≈ 200 µM)
- MIC [5]: 16 µg/mL (≈ 50.1 µM)
- IC50 [6]: 1.6 µM

SMILES: Cc1c(F)c(N2CC[C@@H]([C@H](C)N)C2)c(C)c2c1c(=O)n(N)c(=O)n2C1CC1
- MIC [1]: 2 µg/mL (≈ 5.33 µM)
- MIC [2]: 0.03 µg/mL (≈ 0.0799 µM)
- MIC [3]: 0.06 µg/mL (≈ 0.16 µM)
- MIC [4]: 0.06 µg/mL (≈ 0.16 µM)
- MIC [5]: 0.03 µg/mL (≈ 0.0799 µM)
- IC50 [6]: 0.24 µM

SMILES: CN[C@H]1CCN(c2c(F)cc3c(=O)n(NC)c(=O)n(C4CC4)c3c2Cl)C1
- MIC [1]: > 64 µg/mL
- MIC [2]: 8 µg/mL (≈ 21 µM)
- MIC [3]: > 64 µg/mL
- MIC [4]: > 64 µg/mL
- MIC [5]: > 64 µg/mL

SMILES: Cc1c(N2CC[C@@H]([C@H](C)N)C2)c(F)cc2c(=O)n(N)c(=O)n(C3CC3)c12
- MIC [1]: 1 µg/mL (≈ 2.77 µM)
- MIC [2]: 0.03 µg/mL (≈ 0.083 µM)
- MIC [3]: 0.06 µg/mL (≈ 0.166 µM)
- MIC [4]: 0.06 µg/mL (≈ 0.166 µM)
- MIC [5]: 0.015 µg/mL (≈ 0.0415 µM)
- IC50 [6]: 0.2 µM

SMILES: CC(=O)Nn1c(=O)c2cc(F)c(N3CCC(N)C3)c(Cl)c2n(C2CC2)c1=O (stereo not given)
- MIC [1]: 64 µg/mL (≈ 162 µM)
- MIC [2]: 2 µg/mL (≈ 5.05 µM)
- MIC [3]: > 64 µg/mL
- MIC [4]: > 64 µg/mL
- MIC [5]: > 64 µg/mL
- IC50 [6]: 10 µM

SMILES: Nc1c(F)c(N2CCC(N)C2)c(F)c2c1c(=O)n(N)c(=O)n2C1CC1 (stereo not given)
- MIC [1]: 8 µg/mL (≈ 22.7 µM)
- MIC [2]: 1 µg/mL (≈ 2.84 µM)
- MIC [3]: 64 µg/mL (≈ 182 µM)
- MIC [4]: 32 µg/mL (≈ 90.8 µM)
- MIC [5]: 32 µg/mL (≈ 90.8 µM)
- IC50 [6]: 21 µM

SMILES: NC1CCN(c2c(F)c(F)c3c(=O)n(N)c(=O)n(C4CC4)c3c2F)C1 (stereo not given)
- MIC [1]: 2 µg/mL (≈ 5.63 µM)
- MIC [2]: 0.5 µg/mL (≈ 1.41 µM)
- MIC [3]: 32 µg/mL (≈ 90.1 µM)
- MIC [4]: 16 µg/mL (≈ 45 µM)
- MIC [5]: 16 µg/mL (≈ 45 µM)
- IC50 [6]: 3 µM

SMILES: NC1CCN(c2c(F)cc3c(=O)n(N)c(=O)n(C4CC4)c3c2F)C1 (stereo not given)
- MIC [1]: 2 µg/mL (≈ 5.93 µM)
- MIC [2]: 0.25 µg/mL (≈ 0.741 µM)
- MIC [3]: 8 µg/mL (≈ 23.7 µM)
- MIC [4]: 8 µg/mL (≈ 23.7 µM)
- MIC [5]: 4 µg/mL (≈ 11.9 µM)
- IC50 [6]: 1.3 µM

SMILES: NCC1CCN(c2c(Cl)cc3c(=O)n(N)c(=O)n(C4CC4)c3c2Cl)C1 (stereo not given)
- MIC [1]: 16 µg/mL (≈ 41.6 µM)
- MIC [2]: 0.5 µg/mL (≈ 1.3 µM)
- MIC [3]: 4 µg/mL (≈ 10.4 µM)
- MIC [4]: 4 µg/mL (≈ 10.4 µM)
- MIC [5]: 2 µg/mL (≈ 5.2 µM)
- IC50 [6]: 1.2 µM

SMILES: Cc1c(N2CCC(N)C2)c(F)cc2c(=O)n(N)c(=O)n(C3CC3)c12 (stereo not given)
- MIC [1]: 1 µg/mL (≈ 3 µM)
- MIC [2]: 0.06 µg/mL (≈ 0.18 µM)
- MIC [3]: 2 µg/mL (≈ 6 µM)
- MIC [4]: 4 µg/mL (≈ 12 µM)
- MIC [5]: 0.5 µg/mL (≈ 1.5 µM)
- IC50 [6]: 0.1 µM

SMILES: NC1CCN(c2c(F)cc3c(=O)n(N)c(=O)n(C4CCC4)c3c2Cl)C1 (stereo not given)
- MIC [1]: 16 µg/mL (≈ 43.5 µM)
- MIC [2]: 2 µg/mL (≈ 5.44 µM)
- MIC [3]: > 64 µg/mL
- MIC [4]: > 64 µg/mL
- MIC [5]: > 64 µg/mL
- IC50 [6]: 23 µM

SMILES: Cc1c(N2CC[C@@H]([C@H](C)N)C2)c(F)c(C(F)F)c2c(=O)n(N)c(=O)n(C3CC3)c12
- MIC [1]: 64 µg/mL (≈ 156 µM)
- MIC [2]: 1 µg/mL (≈ 2.43 µM)
- MIC [3]: 1 µg/mL (≈ 2.43 µM)
- MIC [4]: 1 µg/mL (≈ 2.43 µM)
- MIC [5]: 0.25 µg/mL (≈ 0.608 µM)
- IC50 [6]: 8.2 µM

SMILES: NC1CCN(c2cc(F)c3c(=O)n(N)c(=O)n(C4CC4)c3c2F)C1 (stereo not given)
- MIC [1]: 32 µg/mL (≈ 94.9 µM)
- MIC [2]: 4 µg/mL (≈ 11.9 µM)
- MIC [3]: > 64 µg/mL
- MIC [4]: > 64 µg/mL
- MIC [5]: > 64 µg/mL
- IC50 [6]: 17 µM

SMILES: N[C@H]1CCN(c2c(F)cc3c(=O)n(N)c(=O)n(C4CC4)c3c2C(F)(F)F)C1
- MIC [1]: 8 µg/mL (≈ 20.7 µM)
- MIC [2]: 0.25 µg/mL (≈ 0.645 µM)
- MIC [3]: 32 µg/mL (≈ 82.6 µM)
- MIC [4]: 32 µg/mL (≈ 82.6 µM)
- MIC [5]: 4 µg/mL (≈ 10.3 µM)
- IC50 [6]: 5.2 µM

SMILES: CC(C)n1c(=O)n(N)c(=O)c2cc(F)c(N3CCC(N)C3)c(Cl)c21 (stereo not given)
- MIC [1]: > 64 µg/mL
- MIC [2]: > 64 µg/mL
- MIC [3]: > 64 µg/mL
- MIC [4]: > 64 µg/mL
- MIC [5]: > 64 µg/mL
- IC50 [6]: 98 µM

SMILES: N[C@H]1CCN(c2c(F)cc3c(=O)n(N)c(=O)n(C4CC4)c3c2Cl)C1
- MIC [1]: 0.5 µg/mL (≈ 1.41 µM)
- MIC [2]: 0.13 µg/mL (≈ 0.367 µM)
- MIC [3]: 4 µg/mL (≈ 11.3 µM)
- MIC [4]: 2 µg/mL (≈ 5.65 µM)
- MIC [5]: 2 µg/mL (≈ 5.65 µM)
- IC50 [6]: 0.4 µM

SMILES: COc1c(N2CCC(N)C2)c(F)cc2c(=O)n(N)c(=O)n(C3CC3)c12 (stereo not given)
- MIC [1]: 4 µg/mL (≈ 11.4 µM)
- MIC [2]: 0.5 µg/mL (≈ 1.43 µM)
- MIC [3]: 8 µg/mL (≈ 22.9 µM)
- MIC [4]: 8 µg/mL (≈ 22.9 µM)
- MIC [5]: 4 µg/mL (≈ 11.4 µM)
- IC50 [6]: 4.3 µM

SMILES: O=C(O)c1cn(C2CC2)c2cc(N3CCNCC3)c(F)cc2c1=O [CIPROFLOXACIN]
- MIC [3]: 0.4 µg/mL (≈ 1.21 µM)
- MIC [4]: 4 µg/mL (≈ 12.1 µM)
- MIC [5]: 2 µg/mL (≈ 6.04 µM)

SMILES: CN[C@H]1CCN(c2c(F)cc3c(=O)n(N)c(=O)n(C4CC4)c3c2Cl)C1
- MIC [1]: 4 µg/mL (≈ 10.9 µM)
- MIC [2]: 0.5 µg/mL (≈ 1.36 µM)
- MIC [3]: 16 µg/mL (≈ 43.5 µM)
- MIC [4]: 16 µg/mL (≈ 43.5 µM)
- MIC [5]: 8 µg/mL (≈ 21.8 µM)
- IC50 [6]: 6.1 µM

SMILES: CCn1c(=O)n(N)c(=O)c2cc(F)c(N3CC[C@H](N)C3)cc21
- MIC [1]: 64 µg/mL (≈ 208 µM)
- MIC [2]: 16 µg/mL (≈ 52.1 µM)
- MIC [3]: > 64 µg/mL
- MIC [4]: > 64 µg/mL
- MIC [5]: > 64 µg/mL
- IC50 [6]: 35 µM

SMILES: NC1CCN(c2c(F)cc3c(=O)n(N)c(=O)n(-c4ccc(F)cc4F)c3c2Cl)C1 (stereo not given)
- MIC [1]: > 64 µg/mL
- MIC [2]: 64 µg/mL (≈ 150 µM)
- MIC [3]: > 64 µg/mL
- MIC [4]: > 64 µg/mL
- MIC [5]: > 64 µg/mL
- IC50 [6]: > 100 µM
